Laboratory results published in publication PMC4085604 (Scientific Reports, 2014).

How the values were obtained:
[1] = system: BHQ-10-labeled anti-His-tag mAb “8-4-4”; test: Homogeneous His6 detection assay; type: binding, mouse; settings: for phosphorescence response, in words: increasing protein concentration, TRF after 90 s shaking; for detectability within total assay time, in words: total assay time of less than two minutes
Outline: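 His6-tagged proteins (C- or N-terminal tag, or chemically His6-labeled BSA) in PBS pH 7.4 with 2 mg/mL BSA, or in E. coli lysate. Premixed with EuLH-HHRHH-NH2 donor peptide solution (40 nmol/L), then BHQ-10-labeled antibody solution (80 nmol/L) added. After 90 s shaking, read TRF at ex 370/em 616 nm. Triplicates. LOD is the lowest concentration whose mean exceeds blank plus 3 SD.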

anti-His-tag mAb “8-4-4” = type: binding, mouse; settings: inferred from FRET efficiency curve

## Bovine serum albumin [BSA, reference compound]
[1]; n = 3
  phosphorescence response, in words: no response

## HHEHH-NH2
anti-His-tag mAb “8-4-4”
  affinity to the anti-His-tag antibody, in words: full loss of affinity to the anti-His-tag antibody

## HHHHH-NH2
anti-His-tag mAb “8-4-4”
  affinity to the anti-His-tag antibody, in words: did not influence the FRET efficiency curve substantially, and therefore also not the affinity

## HHHHHH-NH2
anti-His-tag mAb “8-4-4”
  affinity to the anti-His-tag antibody, in words: strong and specific interaction between the peptide and the antibody

## NPP3-His6: recombinant protein with C-terminal His-tag
[1]
  detectability within total assay time, in words: could be detected highly significantly and semi-quantitatively

B1: His6-trigger factor: trigger factor (N-terminal His-tag) (protein, UniProt P0A850 1-432, looked up)
Trigger factor: MQVSVETTQGLGRRVTITIAADSIETAVKSELVNVAKKVRIDGFRKGKVPMNIVAQRYGASVRQDVLGDLMSRNFIDAIIKEKINPAGAPTYVPGEYKLGEDFTYSVEFEVYPEVELQGLEAIEVEKPIVEVTDADVDGMLDTLRKQQATWKEKDGAVEAEDRVTIDFTGSVDGEEFEGGKASDFVLAMGQGRMIPGFEDGIKGHKAGEEFTIDVTFPEEYHAENLKGKAAKFAINLKKVEERELPELTAEFIKRFGVEDGSVEGLRAEVRKNMERELKSAIRNRVKSQAIEGLVKANDIDVPAALIDSEIDVLRRQAAQRFGGNEKQALELPRELFEEQAKRRVVVGLLLGEVIRTNELKADEERVKGLIEEMASAYEDPKEVIEFYSKNKELMDNMRNVALEEQAVEAVLAKAKVTEKETTFNELMNQQA
modifications: N-terminal His6 tag
[1]; n = 3
  phosphorescence response, in words: increasing phosphorescence intensities with increasing protein concentration
[1]; mass concentration, sample 50 μL + donor peptide EuLH-HHRHH-NH2 (10 μL, 40 nmol/L) + BHQ-10-mAb (40 μL, 80 nmol/L), PBS pH 7.4 with 2 mg/mL BSA, 90 s, n = 3, background plus 3x SD
  detection limit: 39 mg/L
[1]
  detectability within total assay time, in words: could be detected highly significantly and semi-quantitatively
